Laboratory results reported in ChEMBL document CHEMBL1130132, “Selective inhibition of neuronal nitric oxide synthase by N omega-nitroarginine-and phenylalanine-containing dipeptides and dipeptide esters” (J Med Chem, 1997).
pKi: −log10 of the molar value. Where a SMILES comes first, the peptide text is derived from it. [ ]: non-standard residue; d: D form. The star is where a group is joined. dArg(NO2) = N=C(NCCC[C@@H](N)C(=O)O)N[N+](=O)[O-]; Arg(NO2) = N=C(NCCC[C@H](N)C(=O)O)N[N+](=O)[O-]; OBn = c1ccc(CO*)cc1

Tests used:
[1] = Selectivity for iNOS and eNOS binding, ratio of Ki
[2] = molecular target: T1, Nitric oxide synthase, inducible (Mus musculus, UniProt P29477); experiment: Inhibition of inducible Nitric Oxide Synthase
T1 sequence (P29477 whole entry): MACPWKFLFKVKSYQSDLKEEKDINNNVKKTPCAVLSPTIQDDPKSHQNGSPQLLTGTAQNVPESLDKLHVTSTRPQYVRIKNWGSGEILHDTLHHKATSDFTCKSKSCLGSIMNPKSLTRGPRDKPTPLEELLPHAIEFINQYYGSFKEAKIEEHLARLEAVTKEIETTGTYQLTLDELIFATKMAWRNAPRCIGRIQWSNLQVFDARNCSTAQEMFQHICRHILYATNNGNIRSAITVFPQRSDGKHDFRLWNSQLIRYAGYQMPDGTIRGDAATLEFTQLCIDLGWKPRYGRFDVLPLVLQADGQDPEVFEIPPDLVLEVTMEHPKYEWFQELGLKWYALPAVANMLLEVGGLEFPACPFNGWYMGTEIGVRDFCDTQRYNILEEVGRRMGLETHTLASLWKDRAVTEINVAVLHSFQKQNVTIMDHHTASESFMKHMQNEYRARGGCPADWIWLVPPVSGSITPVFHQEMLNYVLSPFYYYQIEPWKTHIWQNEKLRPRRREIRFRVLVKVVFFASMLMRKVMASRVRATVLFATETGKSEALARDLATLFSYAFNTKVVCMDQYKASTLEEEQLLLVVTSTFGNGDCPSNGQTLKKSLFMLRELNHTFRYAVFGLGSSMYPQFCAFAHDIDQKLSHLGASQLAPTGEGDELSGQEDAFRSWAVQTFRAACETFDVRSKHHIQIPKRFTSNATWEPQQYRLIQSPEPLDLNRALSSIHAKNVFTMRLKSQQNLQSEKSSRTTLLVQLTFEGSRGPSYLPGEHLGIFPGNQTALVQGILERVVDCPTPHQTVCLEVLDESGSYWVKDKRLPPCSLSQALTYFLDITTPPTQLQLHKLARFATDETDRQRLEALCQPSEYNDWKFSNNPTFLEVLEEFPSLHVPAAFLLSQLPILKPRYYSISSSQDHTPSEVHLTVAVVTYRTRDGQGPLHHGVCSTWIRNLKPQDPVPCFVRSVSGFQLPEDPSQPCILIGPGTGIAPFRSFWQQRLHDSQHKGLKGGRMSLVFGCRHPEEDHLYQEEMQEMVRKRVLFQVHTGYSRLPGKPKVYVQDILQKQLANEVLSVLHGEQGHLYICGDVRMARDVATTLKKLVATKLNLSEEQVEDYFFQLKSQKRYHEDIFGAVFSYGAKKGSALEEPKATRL
In short: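 Purified murine macrophage iNOS expressed in recombinant E. coli (500 nmol NO/mg/min at 30 °C). Initial-rate hemoglobin capture assay in 100 mM Hepes pH 7.5 with 10-60 µM L-arginine, 100 µM DTT, 100 µM NADPH, 6.5 µM BH4 and 3 µM oxyhemoglobin, without added calcium/calmodulin. Ki taken from Dixon plots across varied L-arginine and inhibitor concentrations.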

[3] = molecular target: Nitric oxide sythases; iNOS & nNOS (Homo sapiens) (UniProt P29475+P35228); experiment: Selectivity for nNOS and iNOS, ratio of Ki; assay type: protein assay
Nitric oxide synthase 3 = molecular target: T2, Nitric oxide synthase 3 (Bos taurus, UniProt P29473); experiment: Inhibition of endothelial isoform of nitric oxide synthase
T2 sequence (P29473 whole entry): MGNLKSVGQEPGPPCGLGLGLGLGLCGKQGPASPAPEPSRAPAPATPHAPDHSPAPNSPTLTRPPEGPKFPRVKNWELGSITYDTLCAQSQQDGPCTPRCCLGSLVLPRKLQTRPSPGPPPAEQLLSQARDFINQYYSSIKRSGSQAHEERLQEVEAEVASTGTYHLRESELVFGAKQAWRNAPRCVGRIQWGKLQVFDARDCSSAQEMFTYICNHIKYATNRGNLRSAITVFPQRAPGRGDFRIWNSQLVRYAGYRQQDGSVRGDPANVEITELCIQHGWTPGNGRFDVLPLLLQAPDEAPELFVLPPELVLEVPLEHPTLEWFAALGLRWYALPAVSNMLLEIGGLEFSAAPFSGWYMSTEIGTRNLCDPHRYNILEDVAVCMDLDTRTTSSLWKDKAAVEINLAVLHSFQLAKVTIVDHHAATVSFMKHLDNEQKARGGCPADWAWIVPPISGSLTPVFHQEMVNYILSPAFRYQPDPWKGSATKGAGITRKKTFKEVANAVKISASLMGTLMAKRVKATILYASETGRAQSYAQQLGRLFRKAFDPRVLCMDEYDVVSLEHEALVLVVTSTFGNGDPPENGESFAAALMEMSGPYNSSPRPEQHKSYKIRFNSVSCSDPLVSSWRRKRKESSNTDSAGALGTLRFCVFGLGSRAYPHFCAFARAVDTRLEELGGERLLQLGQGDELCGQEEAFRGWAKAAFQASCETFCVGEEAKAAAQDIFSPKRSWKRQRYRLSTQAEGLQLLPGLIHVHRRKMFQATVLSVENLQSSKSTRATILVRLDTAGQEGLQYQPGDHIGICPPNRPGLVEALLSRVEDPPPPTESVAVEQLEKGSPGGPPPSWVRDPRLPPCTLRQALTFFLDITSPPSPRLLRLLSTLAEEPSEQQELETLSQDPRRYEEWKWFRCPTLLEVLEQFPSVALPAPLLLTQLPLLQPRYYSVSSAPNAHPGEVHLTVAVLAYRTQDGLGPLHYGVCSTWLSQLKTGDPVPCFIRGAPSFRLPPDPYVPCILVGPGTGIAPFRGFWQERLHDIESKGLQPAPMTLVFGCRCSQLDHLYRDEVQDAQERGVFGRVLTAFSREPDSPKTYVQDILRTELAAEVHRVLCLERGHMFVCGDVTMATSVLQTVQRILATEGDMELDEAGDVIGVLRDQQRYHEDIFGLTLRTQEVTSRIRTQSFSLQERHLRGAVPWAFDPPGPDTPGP
In short: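 eNOS expressed in E. coli, purified and supplemented with L-arginine and BH4 (235 nmol NO/mg/min at 25 °C). NO formation was followed by oxyhemoglobin capture (80 µM) under initial rates in 50 mM Hepes pH 7.5 with 3-25 µM L-arginine, 100 µM DTT, 10 µM CaCl2, 1 µg/mL calmodulin, 5 µM BH4 and 100 µM NADPH. Ki came from Dixon plots with varied substrate and inhibitor.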

[4] = Selectivity for nNOS and eNOS, ratio of Ki

Sequence of Nitric oxide sythases; iNOS & nNOS (Homo sapiens) (P29475 whole entry, looked up, canonical isoform): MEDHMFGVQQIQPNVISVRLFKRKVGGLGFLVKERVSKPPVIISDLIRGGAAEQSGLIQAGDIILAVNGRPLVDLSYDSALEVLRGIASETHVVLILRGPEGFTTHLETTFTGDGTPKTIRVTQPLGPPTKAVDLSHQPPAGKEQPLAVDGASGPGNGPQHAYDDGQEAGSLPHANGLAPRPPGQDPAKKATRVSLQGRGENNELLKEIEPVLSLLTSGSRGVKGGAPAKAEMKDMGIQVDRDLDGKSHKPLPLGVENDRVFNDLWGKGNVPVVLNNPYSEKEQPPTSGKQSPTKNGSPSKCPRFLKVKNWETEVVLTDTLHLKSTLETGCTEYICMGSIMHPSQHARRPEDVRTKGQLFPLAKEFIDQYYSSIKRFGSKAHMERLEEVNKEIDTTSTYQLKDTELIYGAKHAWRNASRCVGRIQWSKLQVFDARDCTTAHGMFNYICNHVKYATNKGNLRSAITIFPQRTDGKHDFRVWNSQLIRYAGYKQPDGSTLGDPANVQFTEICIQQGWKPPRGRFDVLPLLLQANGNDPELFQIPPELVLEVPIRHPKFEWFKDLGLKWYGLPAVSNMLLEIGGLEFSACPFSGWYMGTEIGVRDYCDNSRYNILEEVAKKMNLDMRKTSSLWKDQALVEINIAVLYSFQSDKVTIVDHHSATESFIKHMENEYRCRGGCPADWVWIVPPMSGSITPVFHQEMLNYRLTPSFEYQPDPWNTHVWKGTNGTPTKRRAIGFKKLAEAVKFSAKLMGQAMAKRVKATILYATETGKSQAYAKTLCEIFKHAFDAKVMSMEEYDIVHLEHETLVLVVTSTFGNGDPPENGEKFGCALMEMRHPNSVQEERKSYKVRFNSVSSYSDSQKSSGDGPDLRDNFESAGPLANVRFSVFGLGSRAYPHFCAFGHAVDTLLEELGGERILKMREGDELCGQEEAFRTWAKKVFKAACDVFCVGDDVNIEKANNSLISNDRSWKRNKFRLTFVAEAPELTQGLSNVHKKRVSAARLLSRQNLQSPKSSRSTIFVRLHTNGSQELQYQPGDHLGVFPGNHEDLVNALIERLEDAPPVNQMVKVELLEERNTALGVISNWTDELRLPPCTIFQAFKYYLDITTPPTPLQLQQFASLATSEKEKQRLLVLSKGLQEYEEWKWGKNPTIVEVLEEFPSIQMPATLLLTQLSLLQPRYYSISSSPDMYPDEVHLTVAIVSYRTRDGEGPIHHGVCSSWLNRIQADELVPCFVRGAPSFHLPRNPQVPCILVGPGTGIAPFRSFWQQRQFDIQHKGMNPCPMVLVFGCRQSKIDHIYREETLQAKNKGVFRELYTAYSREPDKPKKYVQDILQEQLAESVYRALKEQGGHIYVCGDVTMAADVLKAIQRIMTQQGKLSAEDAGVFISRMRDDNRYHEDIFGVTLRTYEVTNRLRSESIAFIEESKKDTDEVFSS
Sequence of Nitric oxide sythases; iNOS & nNOS (Homo sapiens) (P35228 whole entry, looked up, canonical isoform): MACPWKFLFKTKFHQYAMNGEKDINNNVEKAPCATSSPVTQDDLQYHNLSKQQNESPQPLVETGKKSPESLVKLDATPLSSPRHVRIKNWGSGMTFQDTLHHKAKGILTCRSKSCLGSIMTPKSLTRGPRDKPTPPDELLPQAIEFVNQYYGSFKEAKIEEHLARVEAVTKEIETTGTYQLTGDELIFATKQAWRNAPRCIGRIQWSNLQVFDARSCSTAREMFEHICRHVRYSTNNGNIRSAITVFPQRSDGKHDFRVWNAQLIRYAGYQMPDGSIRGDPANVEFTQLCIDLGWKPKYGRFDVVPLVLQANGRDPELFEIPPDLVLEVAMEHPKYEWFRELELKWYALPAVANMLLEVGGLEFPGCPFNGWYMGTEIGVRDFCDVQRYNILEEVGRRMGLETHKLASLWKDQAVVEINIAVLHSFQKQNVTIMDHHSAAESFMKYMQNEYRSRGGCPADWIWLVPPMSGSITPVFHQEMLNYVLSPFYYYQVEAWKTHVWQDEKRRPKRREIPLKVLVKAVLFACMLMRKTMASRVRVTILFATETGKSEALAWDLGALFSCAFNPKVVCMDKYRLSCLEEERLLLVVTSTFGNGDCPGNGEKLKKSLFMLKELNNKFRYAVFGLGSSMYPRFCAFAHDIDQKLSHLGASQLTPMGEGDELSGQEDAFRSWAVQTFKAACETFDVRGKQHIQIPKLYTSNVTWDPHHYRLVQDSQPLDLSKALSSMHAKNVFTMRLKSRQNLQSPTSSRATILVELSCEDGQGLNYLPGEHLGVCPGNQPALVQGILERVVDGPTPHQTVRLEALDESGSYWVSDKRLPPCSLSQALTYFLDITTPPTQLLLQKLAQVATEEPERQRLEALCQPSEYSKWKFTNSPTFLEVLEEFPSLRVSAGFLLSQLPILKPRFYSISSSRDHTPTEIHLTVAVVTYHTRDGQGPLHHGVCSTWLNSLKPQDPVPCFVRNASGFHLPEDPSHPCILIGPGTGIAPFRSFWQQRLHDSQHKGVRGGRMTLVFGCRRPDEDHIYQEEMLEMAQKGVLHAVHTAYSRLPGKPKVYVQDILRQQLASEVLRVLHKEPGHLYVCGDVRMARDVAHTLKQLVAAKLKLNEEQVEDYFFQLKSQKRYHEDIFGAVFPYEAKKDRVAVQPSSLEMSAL

Compound	Selectivity [1]	pKi [2]	Selectivity [3]	pKi (Nitric oxide synthase 3)	Selectivity [4]
N/C(=N\CCC[C@H](N)C(=O)N[C@@H](Cc1ccccc1)C(=O)O)N[N+](=O)[O-]	2.5	3.80	8.9	3.40	21.9
N/C(=N\CCC[C@H](NC(=O)[C@@H](N)Cc1ccccc1)C(=O)OCc1ccccc1)N[N+](=O)[O-] (H-Phe-[Arg(NO2)]-OBn)	5.6	4.35	0.41	3.60	2.3
COC(=O)[C@@H](Cc1ccccc1)NC(=O)[C@H](N)CCCNC(=N)N[N+](=O)[O-]		2.19		3.43	
COC(=O)[C@@H](CCCNC(=N)N[N+](=O)[O-])NC(=O)[C@H](N)Cc1ccccc1 [listing 1 of 2 here]		2.44		5.30	
COC(=O)[C@@H](CCC/N=C(\N)N[N+](=O)[O-])NC(=O)[C@@H](N)Cc1ccccc1	0.02	2.12	83.3	3.82	1.7
N=C(NCCC[C@H](NC(=O)[C@@H](N)Cc1ccccc1)C(=O)O)N[N+](=O)[O-] (H-Phe-[Arg(NO2)]-OH)		4.03		3.31	
COC(=O)[C@H](Cc1ccccc1)NC(=O)[C@@H](N)CCC/N=C(\N)N[N+](=O)[O-]		4.35		3.40	
COC(=O)[C@@H](Cc1ccccc1)NC(=O)[C@@H](N)CCC/N=C(\N)N[N+](=O)[O-]	5.3	4.00	1.1	3.28	5.7
COC(=O)[C@@H](CCCNC(=N)N[N+](=O)[O-])NC(=O)[C@H](N)Cc1ccccc1 [listing 2 of 2 here]		2.92		2.07	
N/C(=N\CCC[C@@H](NC(=O)[C@H](N)Cc1ccccc1)C(=O)O)N[N+](=O)[O-] (H-[dF]-[dArg(NO2)]-OH)	0.0066	1.87	800	4.05	5.3
N/C(=N\CCC[C@H](N)C(=O)N[C@@H](Cc1ccccc1)C(=O)OCc1ccccc1)N[N+](=O)[O-]	6.9	4.74	0.33	3.90	2.3
COC(=O)[C@H](CCC/N=C(\N)N[N+](=O)[O-])NC(=O)[C@@H](N)Cc1ccccc1	6.6	3.69	0.55	2.87	3.6
N/C(=N\CCC[C@H](NC(=O)[C@@H](N)Cc1ccccc1)C(=O)O)N[N+](=O)[O-] (H-Phe-[Arg(NO2)]-OH)	5.3		0.66		3.5
COC(=O)[C@@H](Cc1ccccc1)NC(=O)[C@H](N)CCC/N=C(\N)N[N+](=O)[O-]	0.058		43.3		2.5
